Measured values: the M2OR odorant receptor database

The compounds below were run against T1, OR1A1 (Homo sapiens) (UniProt Q9P1Q5). Details: stereoisomer not certain.
T1 sequence (whole entry): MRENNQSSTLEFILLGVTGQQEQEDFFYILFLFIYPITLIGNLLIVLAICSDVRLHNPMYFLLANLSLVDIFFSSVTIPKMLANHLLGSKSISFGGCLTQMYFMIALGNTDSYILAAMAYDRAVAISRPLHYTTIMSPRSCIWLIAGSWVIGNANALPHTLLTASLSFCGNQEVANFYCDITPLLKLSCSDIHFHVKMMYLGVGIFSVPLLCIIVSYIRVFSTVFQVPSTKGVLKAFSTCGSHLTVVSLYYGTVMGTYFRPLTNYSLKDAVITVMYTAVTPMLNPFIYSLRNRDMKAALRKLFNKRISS
Procedure, shortened: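 Whether a receptor–molecule pair is responsive (active) rests on the original authors' judgment that its measured signal was statistically different from baseline. Pairs without that judgment are non-responsive (inactive). Sources used varied assay methods, commonly transient luciferase assays in mammalian cell lines.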
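Note: active if original authors judged signal statistically different from baseline.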

Row | Compound | odorant receptor agonist call
1 | CCCCCCO | inactive
2 | SCc1cccs1 | inactive
3 | CCC=CCCC=O | inactive
4 | COC(=O)C=Cc1ccccc1 | inactive
5 | C=CCOC(=O)CCCCCC | active
6 | CSCSC | inactive
7 | CCCCCCOC(C)=O | inactive
8 | CC=CC(=O)C1=C(C)C=CCC1(C)C | inactive
9 | CC(=O)C(C)C(C)=O | inactive
10 | CSSc1ccoc1C | inactive
11 | c1cnc2c(c1)ccc1cccnc12 | inactive
12 | C=C(C)C1CC=C(C)CC1 (stereo unspecified) | active
13 | O=C(c1ccccc1)c1ccccc1 | active
14 | CC1=CCC(C(C)C)C=C1 (stereo unspecified) | inactive
15 | CCCC(=O)OCC | inactive
16 | COC(=O)Cc1ccccc1C | active
17 | CC(=O)C=CC1C(C)=CCCC1(C)C (stereo unspecified) | inactive
18 | CCCCCC1CCC(=O)O1 (stereo unspecified) | active

Row | Compound | odorant receptor agonist call
19 | CC(=O)CC(C)(C)S | inactive
20 | CC(=O)c1ccccc1N | inactive
21 | O=C([O-])CCCCC(=O)[O-].[H+].[H+] | inactive
22 | CCC(=O)C1=NCCC1 | inactive
23 | CCCCCCCO | active
24 | CCCCCC=O | inactive
25 | OCC=Cc1ccccc1 | inactive
26 | CCC=CCCOC(C)=O | inactive
27 | c1ccccc1 | inactive
28 | COc1cc(C(=O)O)ccc1O | inactive
29 | CCCC1CCCC(=O)O1 (stereo unspecified) | inactive
30 | CC(C)CCO | inactive
31 | CCCCCC(=O)CC | active
32 | CCCCCCCCS | active
33 | CCCC=CC=O | inactive
34 | CCC=CCC=O | inactive
35 | CCOC(=O)C(C)C | inactive
36 | CCCCCCC(C)=O | active
